Source: PubChem BioAssay
Calb FLC: affects C. albicans growth with fluconazole; 0.57% of 300,000 active; growth inhibition, % (concentration not given with the values); C. albicans CaCi-2 (fluconazole-resistant clinical isolate) + fluconazole, Alamar Blue growth, 48 h; AID 1979;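 active = growth inhibition above about 58% in most replicates, limit read from the data, passing the limit was not always enough; inconclusive = exactly half the replicates above a set limit; inactive = most replicates below a set limit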;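 also: all wells also contain fluconazole at 8 µg/ml as a sub-toxic cotreatment; 0% = median of DMSO wells and 100% = median of geldanamycin control wells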
CSC inhib: blocks cancer stem cells; cancer stem cell-like cells viability, luminescence; inhibition, % at 7.5 µM; 1.1% of 300,000 active; AID 2717; in the data active = inhibition above about 75%; inconclusive = no clear call, values can overlap the other calls; tested in HMLE shEcad cells
Beta apoptosis: beta cell apoptosis inhibition. INS-1E cytokine-induced death, ATP luminescence, 48 h; percent of positive-control rescue, neutral wells zero. protection from apoptosis, % (no concentration beside the values). 0.8% of 300,000 active;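 active = Every replicate reaches about 75%, or at least half do and their mean reaches it too, limit read from the data; inconclusive = At least half of replicates reach the limit but their mean does not; inactive = Under half of replicates reach the limit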;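 also: 0% = cytokine-treated negative control wells and 100% = positive control rescue; higher means more ATP so stronger rescue from cytokine killing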
NALP3 yeast inh: inhibitors of NALP3 inflammasome in yeast; Yeast reconstituted NLRP3/ASC/caspase-1, beta-gal luminescence, 24 h; inhibition, % at 10 µM; 0.39% of 330,000 active; AID 2825;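 active = inhibition of 50% or more; inactive = inhibition below 50%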;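 also: plate controls were induced DMSO wells for no effect and uninduced yeast grown without galactose for full effect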
Mdm2-MdmX inh: human Mdm2/MdmX binding inhibition | SaOS-2 split-luciferase Mdm2/MdmX complementation, luminescence | 3% of 330,000 active | inhibition, % at 8 µM | O15151+Q00987;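 active = inhibition of at least 50% at 8 µM in the primary screen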
Target sequence (O15151 whole entry, looked up): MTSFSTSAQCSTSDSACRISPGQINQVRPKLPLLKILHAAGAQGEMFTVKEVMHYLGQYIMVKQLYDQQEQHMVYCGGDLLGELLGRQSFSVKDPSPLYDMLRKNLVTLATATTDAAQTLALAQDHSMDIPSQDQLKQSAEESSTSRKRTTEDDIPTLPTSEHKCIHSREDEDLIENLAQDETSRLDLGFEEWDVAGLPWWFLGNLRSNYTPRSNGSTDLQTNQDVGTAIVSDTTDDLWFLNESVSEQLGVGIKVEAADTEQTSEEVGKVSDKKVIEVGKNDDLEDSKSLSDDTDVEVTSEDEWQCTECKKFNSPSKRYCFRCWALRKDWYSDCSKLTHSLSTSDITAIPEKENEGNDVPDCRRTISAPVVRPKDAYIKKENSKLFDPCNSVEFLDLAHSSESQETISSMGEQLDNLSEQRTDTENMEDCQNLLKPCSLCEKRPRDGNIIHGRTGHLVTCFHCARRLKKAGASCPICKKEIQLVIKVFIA
Target sequence (Q00987 whole entry, looked up): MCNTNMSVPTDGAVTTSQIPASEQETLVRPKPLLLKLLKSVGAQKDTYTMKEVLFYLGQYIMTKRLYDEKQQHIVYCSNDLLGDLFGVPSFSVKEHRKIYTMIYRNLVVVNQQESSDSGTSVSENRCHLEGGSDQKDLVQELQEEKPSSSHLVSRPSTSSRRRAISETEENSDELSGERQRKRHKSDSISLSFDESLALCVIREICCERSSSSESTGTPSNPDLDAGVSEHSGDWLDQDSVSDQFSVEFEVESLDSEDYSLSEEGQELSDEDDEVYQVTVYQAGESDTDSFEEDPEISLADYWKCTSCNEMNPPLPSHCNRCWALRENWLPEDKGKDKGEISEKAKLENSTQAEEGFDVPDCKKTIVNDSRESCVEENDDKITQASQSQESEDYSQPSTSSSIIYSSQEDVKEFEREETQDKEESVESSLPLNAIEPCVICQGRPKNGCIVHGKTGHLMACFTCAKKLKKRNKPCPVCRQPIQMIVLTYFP
T cruzi inh: blocks replication of Trypanosoma cruzi; 1.4% of 300,000 active; inhibition, % (no concentration beside the values); T. cruzi beta-gal in NIH3T3, luminescence, 90 h;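 active = mean inhibition across valid replicates above about 55%, limit read from the data; inconclusive = mean below that limit but half or more replicates reach it; inactive = mean below it, under half of replicates reach it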;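 also: signal also drops with host cell toxicity which is not excluded here; 0% = plate median of DMSO wells and 100% = zero luminescence signal; higher percent means less beta-gal luminescence so fewer parasites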
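Test system: β-gal T. cruzi (Tulahuen C4) inside NIH/3T3 cells / Quantity: 5,000 cells/well / Measured by: luminescence from GalScreen with 0.05% NP40, read after 60 min / Medium: DMEM plus 2% FBS / Measure: parasite load inhibition, % / Reagent: Tulahuen C4 trypomastigotes, 5000/well / Schedule: co-culture of at least 90 h after 3 h attachment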
Numbers without * were called inactive; ? = inconclusive; . = no result shown. Sampled rows, rich in hits. Any-hit rate of the full collection: about 5.3%.

SMILES | Calb FLC | CSC inhib | Beta apoptosis | NALP3 yeast inh | Mdm2-MdmX inh | T cruzi inh
COC(=O)Cc1c[nH]c2cccc(OCC(O)CN(Cc3ccc([N+](=O)[O-])cc3)C(C)(C)C)c12 (configuration not stated) | -4.3 | -0.2 | . | 11.6 | 11.2 | 65.1*
CCC(=O)Nc1sc2c(c1C#N)CCC2 | 1.4 | -10.0 | -3.3 | -21.3 | -13.6 | -2.2
Cc1ccc(NC(=O)C(Cc2ccccc2)N2C(=O)C3C4CCC(C4)C3C2=O)cc1Cl (configuration not stated) | -2.9 | -6.3 | 5.9 | 31.4 | 3.4 | 77.8*
CC(C)COc1ccc(C(=O)NCc2ccco2)cc1 | 42.4 | -9.5 | 0.5 | 36.2 | -3.5 | 6.5
CN(C)CCNC(=O)/C(=C/c1ccc(-c2ccc(Cl)cc2)o1)NC(=O)c1ccccc1 | -13.3 | 21.4 | 0.0 | . | . | 25.5
CN1C(=O)C(Cc2cnc[nH]2)NC1=S (configuration not stated) | 10.0 | -13.8 | -4.7 | 10.8 | 14.1 | 4.8
O=C(c1ccco1)N(CCCN1CCOCC1)c1nc(-c2ccc(Cl)cc2)cs1 | 6.2 | 5.9 | 7.1 | 20.6 | 14.0 | 67.1*
COC(=O)Nc1nc2ccc(-c3n[nH]c(=O)c4ccccc34)cc2[nH]1 | -1.8 | 103.9* | -4.1 | 3.3 | 12.4 | -29.0
CC1CCC2(CC1)NC(=O)N(CC(=O)Nc1ccc(N3CCOCC3)cc1)C2=O (configuration not stated) | 0.3 | -9.5 | 9.3 | 1.3 | 21.3 | -12.8
CC(OC(=O)c1cccc(S(=O)(=O)Nc2cccc(C(F)(F)F)c2)c1)C(=O)Nc1ccc2c(c1)OCCO2 (configuration not stated) | 11.6 | 47.6 | -8.8 | 7.1 | 19.6 | 3.9
Cc1ccc(-c2ccc(/C=C3\SC(N4CCOCC4)=NC3=O)o2)cc1 | -3.8 | 19.5 | 2.8 | 30.0 | 38.8 | 65.7*
Cc1ccc(CSc2nc3c(cc2C#N)CCC3)cc1 | 2.4 | 0.7 | -0.5 | 23.6 | 2.6 | 8.2
Cc1c(Cl)cccc1NC(=O)c1nc(C)n(-c2cc(OC(C)C)c(Cl)cc2Cl)n1 | 8.6 | 20.6 | -14.7 | 11.7 | 6.1 | 56.1*
Fc1ccc(-n2cc(-c3ccccc3)[n+]3c2SCC3)cc1 | 9.9 | -13.5 | 16.5 | 13.9 | 0.5 | 3.7
COc1ccc(C2C(C#N)=C(N)Oc3cc(N)ccc32)cc1 (configuration not stated) | -2.9 | 8.6 | -5.3 | 10.5 | 2.6 | 0.6
O=C1/C(=C/c2cccnc2)SC(=S)N1C1CCS(=O)(=O)C1 (configuration not stated) | 65.0 | . | -17.8 | 25.7 | 2.8 | 15.4
O=C(/C=C/c1cn(CC(O)CN2CCCCC2)c2ccccc12)c1ccccc1 (configuration not stated) | -7.1 | . | . | . | . | 14.3
CCOC(=O)c1sc2nc(C)nc(Nc3ccccc3)c2c1C | 3.4 | -6.8 | -0.9 | 13.8 | 14.4 | 10.4
Cc1ccccc1Nc1nc(NCc2ccco2)c2ccccc2n1 | 39.2 | 22.0 | 36.7 | 5.3 | 47.1 | 57.6*
CCOc1ccccc1N1CCN(CC(O)COC2CCCc3ccccc32)CC1 (configuration not stated) | 83.3* | -1.2 | 3.4 | 22.1 | -5.2 | 28.0
CCN(CC(=O)Nc1c(F)cccc1F)C(=O)C1(c2ccccc2)CC1 | -0.2 | -7.7 | 6.6 | 16.2 | 0.8 | -2.0
CC(=Nc1ccc(Br)cc1)c1sc2ccccc2c1O | -9.0 | 27.9 | 3.0 | 8.4 | -356.1 | 60.3*
C/C(=N\Nc1nc2ccccc2[nH]1)c1cc2ccccc2o1 | -24.2 | 20.4 | 26.1 | 36.9 | -22.9 | 23.8
O=C(Cc1ccc(O)cc1)N/N=C/c1cccnc1 | 101.7* | 3.3 | 5.7 | 2.8 | 9.2 | .
Cc1cccc(CN2C(=O)[C@@H]3Cc4c([nH]c5ccccc45)C(C)(C)N3C2=O)c1 | 21.3 | 76.1* | . | 25.5 | 23.6 | 17.0
SMILES | Calb FLC | CSC inhib | Beta apoptosis | NALP3 yeast inh | Mdm2-MdmX inh | T cruzi inh
O=C(Nc1cccc(F)c1)C1CCN(S(=O)(=O)c2cccc3nonc23)CC1 | -4.3 | -6.9 | 1.1 | 12.1 | -2.9 | 22.9
Cc1cccc(OCC(=O)O/N=C(\N)Cc2ccc([N+](=O)[O-])cc2)c1 | -4.8 | 7.5 | -4.0 | 22.1 | 13.1 | -6.9
Cc1cccc(NC(=O)c2cnn(-c3ccccc3)c2C)c1C | -14.9 | -6.9 | 8.2 | 40.2 | -25.4 | 0.9
O=C(NCCc1ccccc1)c1ncn[nH]1 | 7.9 | -15.9 | -7.1 | -4.7 | 9.3 | 8.1
CCc1cccc(CN2CCC(CNC(=O)Nc3ccc(Cl)cc3)CC2)c1 | 2.3 | 4.1 | 4.7 | -0.3 | 26.5 | 57.3*
COc1ccccc1N1CCN(C2CCCN(S(=O)(=O)c3ccc(C)cc3)C2)CC1 (configuration not stated) | -15.5 | . | . | 10.0 | 15.8 | 13.2
CCCCNC(=S)N(Cc1c(C)noc1C)c1ccccc1 | -2.0 | -4.2 | -0.3 | -13.7 | -1.4 | 1.5
O=C(Nc1ccc(F)cc1F)N1CCCCC1c1cccnc1 (configuration not stated) | -12.9 | -8.0 | 4.1 | 4.4 | 16.4 | 56.8*
Cc1nn(C)c(C)c1/C=C/C(=O)c1ccc(Cl)cc1Cl | 92.2* | -1.3 | 50.5 | 17.3 | 8.2 | 14.3
CCN1C(=O)S/C(=C/c2ccsc2)C1=O | 0.6 | 3.4 | -1.1 | 22.4 | -16.2 | -14.3
CC(OC(=O)c1cccs1)C(=O)NC1CCCCC1C (configuration not stated) | . | 95.8* | 0.1 | 3.4 | 8.5 | .
COc1ccccc1-c1cn[nH]c1-c1ccc(OCc2ccccc2F)cc1O | -5.4 | 93.4* | 7.5 | 0.7 | 40.8 | 12.6
COCCn1c(SCC(=O)NC(=O)NCc2ccccc2)nc2ccccc21 | -2.1 | -4.7 | 2.0 | 10.0 | -9.2 | 55.4*
CCN(CC)CCNCc1ccc(-c2ccc(Cl)cc2)o1 | -14.5 | 78.8* | -3.3 | 3.2 | 5.0 | 30.6
COc1cccc(-c2sc3ccc(OC)cc3c2-c2cc(F)cc(OC)c2)c1 | . | 25.5 | -4.4 | 7.2 | 10.4 | .
CCCCNC(=S)N(C)/N=C/c1ccc2c(c1)OCO2 | 9.6 | 83.1* | -0.7 | -12.6 | 27.6 | 25.6
Oc1c(C=Nc2cccc3cccnc23)sc2ccccc12 | -4.7 | 32.8 | -0.5 | 47.1 | 24.2 | 54.9*
CN(C)c1cc(NC(=O)CN2CCCC2)c2ccccc2n1 | 2.9 | 0.2 | 2.6 | 14.1 | -23.6 | 12.2
Cc1cc(=O)oc(C)c1C(=O)NCCCN1CCN(c2ccc(F)cc2)CC1 | -16.0 | -1.5 | 3.2 | 33.1 | 4.4 | 31.2
O=[N+]([O-])c1cccc(S(=O)(=O)N2CCC(c3nc(-c4ccncc4)no3)CC2)c1 | -2.4 | 6.8 | -5.2 | 7.4 | -31.6 | 60.6*
CCOC(=O)C[C@H]1c2ccc(C(F)(F)F)cc2S(=O)(=O)N1C(C)(C)C | 0.3 | -8.4 | 3.4 | 10.2 | -15.9 | 7.9
CCCCCSc1nc2c(cnn2-c2ccccc2)c(=O)[nH]1 | . | -1.9 | -3.4 | -3.4 | -14.0 | .
